pEC50, pIC50: −log10 of the molar value.
Columns and labels:
[1] = Cytotoxicity against human HuH7 cells; assay type: cell-based, Huh-7
Hepatitis C virus = test: Antiviral activity against HCV 1b infected in human HuH7 cells after 46 to 50 hrs by luc/neo ET replicon assay; assay type: functional, organism-based, Hepacivirus hominis; settings: genotype 1b, Huh-7
Outline: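 Huh-7 cells stably carrying luc/neo ET replicon, grown in DMEM with 10% FCS, were seeded at 5 × 10³ cells/well. Serially diluted compounds were added about 24 h after plating, at 1% final DMSO. After 46–50 h exposure, cells were lysed with BrightGLO reagent for 2 min at 20 °C and luminescence was read.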

[2] = Inhibition of HCV isolate HC-J4 NS5B deltaC21 polymerase; set-up: species or system Hepatitis C virus isolate HC-J4
Outline: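 Genotype 1b J4 ΔC21 enzyme (5 nM) in 20 mM Tris pH 7.5 with 5 mM MgCl₂, 5 mM KCl, 1 mM EDTA, 2 mM DTT and 0.01% BSA, room temperature. Serial DMSO dilutions were preincubated with enzyme for 5 min. Reaction was started with 250 nM 5′-biotin-rU₁₂ primer, poly-rA template, UTP and ³H-UTP, in 5% DMSO, and run 2 h. Stopped with EDTA/streptavidin SPA beads, then CsCl; scintillation counting.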

[3] = Inhibition of HCV 1a NS5B polymerase; set-up: species or system Hepatitis C virus subtype 1a

Row | Compound | CC50 [1] [µM] | pEC50 (Hepatitis C virus) | pIC50 [2] | pIC50 [3]
1 | COc1c(C2=NS(=O)(=O)c3cc(NS(C)(=O)=O)ccc3N2)c(O)c2ccccc2c1CCC(C)C | 120 | 5.54 | 7.43 | –
2 | CC(C)CCc1c(O)c2c(c3ccccc13)OCN1C2=NS(=O)(=O)c2cc(NS(C)(=O)=O)ccc21 | > 100 | 4.47 | 6.28 | –
3 | CC(C)CCn1c(=O)c(C2=NS(=O)(=O)c3ccccc3N2)c(O)c2ccccc21 | – | 6.38 | – | –
4 | CC(C)CCc1c(O)c2c(c3ccccc13)OCN1C2=Nc2ccc(NS(C)(=O)=O)cc2S1(=O)=O | 35 | 4.92 | 5.89 | –
5 | COc1c(C2=NS(=O)(=O)c3cc(NS(C)(=O)=O)ccc3N2)c(OC)c2ccccc2c1CCC(C)C | 40 | < 4.00 | 6.20 | –
6 | COc1c(C2=NS(=O)(=O)c3ccccc3N2)cc(CCC(C)C)c2ccccc12 | 13 | 5.02 | 4.57 | –
7 | CC(C)CCc1c2c(c(O)c3ccccc13)C1=NS(=O)(=O)c3cc(NS(C)(=O)=O)ccc3N1CO2 | > 100 | < 4.00 | 5.06 | –
8 | CC(C)CCC1(O)C(=O)C(C2=NS(=O)(=O)c3cc(NS(C)(=O)=O)ccc3N2)=C(O)c2ccccc21 (stereo not given) | > 100 | 7.72 | > 8.30 | –
9 | CC(C)CCc1c(F)c(C2=NS(=O)(=O)c3ccccc3N2)c(O)c2ccccc12 | 12 | 4.72 | 6.96 | –
10 | CC(C)CCc1c(F)c(C2=NS(=O)(=O)c3cc(NS(C)(=O)=O)ccc3N2)c(O)c2ccccc12 | > 100 | 5.57 | 7.51 | –
11 | CC(C)CCc1cc(C2=NS(=O)(=O)c3cc(NS(C)(=O)=O)ccc3N2)c(O)c2ccccc12 | > 100 | 5.37 | 6.82 | –
12 | CC(C)CCc1c2c(c(O)c3ccccc13)C1=Nc3ccc(NS(C)(=O)=O)cc3S(=O)(=O)N1CO2 | 33 | 5.08 | 6.31 | –
13 | COc1c(C2=NS(=O)(=O)c3cc(NS(C)(=O)=O)ccc3N2)c(O)c(CCC(C)C)c2ccccc12 | 110 | 5.96 | 8.30 | –
14 | CC(C)CC[C@@]1(C)C(=O)C(C2=NS(=O)(=O)c3cc(NS(C)(=O)=O)ccc3N2)=C(O)c2ccccc21 | – | – | 9.48 | 8.90
15 | COc1c(C2=NS(=O)(=O)c3cc(NS(C)(=O)=O)ccc3N2)cc(CCC(C)C)c2ccccc12 | 51 | 4.68 | 7.32 | –
16 | CC(C)CCc1cc(C2=NS(=O)(=O)c3ccccc3N2)c(O)c2ccccc12 | 37 | 4.59 | 5.08 | –
